High-throughput results (PubChem BioAssay)
Hits are enriched below; roughly 1.8% of the tested compounds scored in any of these assays.
CHRM5 antagonist: human M5 muscarinic receptor antagonists, primary screen, CHO cells, Fluo-8 calcium fluorescence; CHO-hM5 cells, ACh EC80; inhibition, % at 3 µM; hit rate 0.59% among 360,000; AID 624040, 2012;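 active means inhibition above a per-plate cutoff, the mean of that plate's test compounds plus 3 SD, cut at about 27% in these data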
Target sequence (P08912 whole entry, looked up): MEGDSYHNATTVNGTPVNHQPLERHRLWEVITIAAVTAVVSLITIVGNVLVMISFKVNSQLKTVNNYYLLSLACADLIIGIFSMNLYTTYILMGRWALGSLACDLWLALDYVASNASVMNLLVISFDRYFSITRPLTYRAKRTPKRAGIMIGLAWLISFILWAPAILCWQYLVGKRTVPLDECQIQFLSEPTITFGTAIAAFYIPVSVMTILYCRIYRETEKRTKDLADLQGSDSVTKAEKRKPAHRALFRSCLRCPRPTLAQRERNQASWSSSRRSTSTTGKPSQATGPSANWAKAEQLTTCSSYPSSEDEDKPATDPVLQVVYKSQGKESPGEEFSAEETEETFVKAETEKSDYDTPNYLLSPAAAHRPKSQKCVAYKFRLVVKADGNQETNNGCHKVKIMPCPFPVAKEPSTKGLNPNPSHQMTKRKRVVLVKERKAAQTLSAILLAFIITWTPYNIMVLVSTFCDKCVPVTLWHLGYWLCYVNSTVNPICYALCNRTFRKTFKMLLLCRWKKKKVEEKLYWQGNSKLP
M4 antag: human M4 muscarinic receptor antagonists, primary screen, CHO cells, Fluo-8 calcium fluorescence. Muscarinic acetylcholine receptor M4 (Homo sapiens), P08173. CHO-hM4 cells, ACh EC80. inhibition, % at 3 µM. hit rate 0.73% among 360,000. AID 624125, 2012;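 active means inhibition above its plate's cutoff, the mean inhibition of sample wells plus 3 SD, cut at about 27% in these data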
CHRM4 agonist: human M4 muscarinic receptor agonists, primary screen, CHO-K1 cells, Fluo-8 calcium fluorescence; CHO-K1 hM4/Gqi5; vehicle 0%, full acetylcholine response 100%; activation, % at 3 µM; hit rate 0.14% among 360,000; AID 624127, 2012;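 active means activation above the run mean over all test wells plus 3 SD, cut at about 32% in these data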;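 further: peak over basal fluorescence ratio per well then scaled between controls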
M5 ag: human M5 muscarinic receptor agonists, primary screen, CHO-K1 cells, Fluo-8 calcium fluorescence. AID 624037, 2012. hit rate 0.19% among 360,000. activation, % at 3 µM. CHO-K1 hM5 cells; 0% DMSO wells, 100% maximal acetylcholine response. Muscarinic acetylcholine receptor M5 (Homo sapiens), P08912;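 active means activation above the run's mean over test compounds plus 3 SD, cut at about 23% in these data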;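 further: signal is peak over basal fluorescence ratio across the kinetic read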
CHRM4 PAM: human M4 muscarinic receptor positive allosteric modulators, primary screen, CHO-K1 cells, Fluo-8 calcium fluorescence | Muscarinic acetylcholine receptor M4 (Homo sapiens), P08173 | activation, % at 3 µM | AID 624126, 2012 | CHO-K1 hM4/Gqi5, ACh EC20; 0% = ACh EC20, 100% = maximal ACh | hit rate 0.4% among 360,000;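 active means activation above its plate's cutoff, the mean activation of sample wells plus 3 SD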
CHRM5 PAM: human M5 muscarinic receptor positive allosteric modulators, primary screen, CHO-K1 cells, Fluo-8 calcium fluorescence. hit rate 0.3% among 360,000. AID 624038, 2012. Muscarinic acetylcholine receptor M5 (Homo sapiens), P08912. CHO-K1 hM5, ACh EC20 PAM; 0% = ACh EC20, 100% = ACh EC100. activation, % at 3 µM;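 active means activation above the run cutoff, the mean activation of all test compounds plus 3 SD, cut at about 18% in these data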
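Test system: CHO-K1 hM5 cells / Doses: single-point, 3 µM nominal / Times: Post-acetylcholine fluorescence recording 140 s / Technique: Fluo-8 calcium fluorescence / Measure: Max/basal fluorescence ratio as % of EC20–EC100 ACh window / Benchmarks: low control EC20 acetylcholine (0%), high control EC100 acetylcholine (100%) / Replicates: one well per compound, no replicates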
Hits are given with their value; – = inactive; ! = not active in a repeat.

SMILES	CHRM5 antagonist	M4 antag	CHRM4 agonist	M5 ag	CHRM4 PAM	CHRM5 PAM
OC[C@@H]1CN(Cc2ccccc2)C[C@H](n2cnc3c(NCc4ccncc4)ncnc32)O1	–	–	–	–	20	–
S=C1NCN(Cc2ccco2)CN1	–	–	–	–	–	23.5
O=c1c2ccccc2nc(/C=C/c2ccccc2)n1CCCO	–	–	–	–	–	–
Oc1ccccc1Oc1ncc(Br)c(Cl)n1	–	–	–	–	–	–
COc1ccc(C2=NOC(Cn3nc(C(=O)NCc4ccc(OC(F)(F)F)cc4)cc3-c3ccccc3)C2)cc1 (stereo not given)	–	–	–	–	–	–
O=C(NNc1ccc([N+](=O)[O-])cc1)c1ccccc1Cl	–	–	–	–	–	–
Cc1ccc(NC(=O)c2sc3nc(C)cc(C)c3c2N)cc1	–	–	–	–	16	–
CC(=O)N1CCN(c2ccc(NC(=O)c3ccc(C)c([N+](=O)[O-])c3)cc2)CC1	–	–	–	–	–	18.3
O=C(C=Cc1ccccn1)c1ccccc1	–	–	–	–	–	29
O=C(c1ccc2c(c1)OCO2)N1CCN(S(=O)(=O)c2ccc(Br)cc2Cl)CC1	–	–	–	–	–	–
CC(=O)c1sc2nc(-c3ccccc3)cc(C)c2c1N	–	–	–	–	42	–
CC(C)(C)C1CCC(=NNC(=O)C2COc3ccccc3O2)CC1 (stereo not given)	–	–	–	–	–	–
CN(Cc1ccccc1)C(=O)c1[nH]cnc1C(=O)NCC(=O)OCc1ccccc1	–	–	–	–	–	–
CCCCOCCCNc1ncnc2c1[nH]c1ccccc12	28.3	31.4	–	–	–	–
O=C(CN1CCN(Cc2ccc3c(c2)OCO3)CC1)Nc1ccc2[nH]c(=O)[nH]c2c1	–	–	–	–	15.6	–
CC1(c2ccc(OC(F)F)cc2)NC(=O)N(CC(=O)Nc2ccccc2)C1=O (stereo not given)	–	–	66.9	43.6	–	–
C[C@@H](CO)NC(=O)[C@H]1O[C@@H](n2cnc3c(N)ncnc32)[C@H](O)[C@@H]1O	–	–	–	–	–	–
Cc1ccc(-n2c(-c3ccco3)n[nH]c2=S)cc1	–	–	–	–	–	–
Cc1ccc(SCCC(=O)OC(C)C(=O)Nc2ccccc2)cc1 (stereo not given)	–	–	–	–	–	–
Cc1cc2c(c(=O)n1CC1CCCO1)C(c1ccc3c(c1)OCO3)C(C#N)=C(N)O2 (stereo not given)	–	–	–	–	–	–
c1ccc(CN2CCC(Nc3ncnc4sccc34)CC2)cc1	–	–	–	–	–	–
CCN1/C(=C/C(C)=O)Sc2ccc(OC)cc21	–	–	–	–	–	–
COC(=O)COc1ccc(C2NC(=O)NC(c3ccccc3)=C2C(C)=O)cc1Br (stereo not given)	–	–	–	–	–	–
COc1ccc(OC)c(-c2cc(C(=O)Nc3ccccc3C(N)=O)c3ccccc3n2)c1	–	31	–	–	–	–
CCC1CCCCN1CCCNC(=O)CSc1nc2nc(C)c(Cc3ccccc3Cl)c(C)n2n1 (stereo not given)	–	31	–	–	–	–
SMILES	CHRM5 antagonist	M4 antag	CHRM4 agonist	M5 ag	CHRM4 PAM	CHRM5 PAM
COc1ccc(C(CNC(=O)c2ccc(NS(=O)(=O)c3ccc(F)c(C)c3)cc2)N2CCCC2)cc1 (stereo not given)	–	27.8	–	–	–	–
O=C(NC(CO)C(=O)OCc1ccccc1)OCc1ccccc1 (stereo not given)	–	–	–	–	–	–
FC(F)(F)Sc1ccc(NC(=S)NCc2ccccc2)cc1	28.4	–	–	–	–	–
COc1ccc(S(=O)(=O)N2CCCCC2)cc1NC(=O)CN(Cc1ccco1)Cc1ccco1	43	27	–	–	–	–
CC1=CC(C)(C)N(C(=O)CNC2CCCC2)c2cc(C)ccc21	36.8	48.9	–	–	–	–
C[C@H](CO)N1C[C@H](C)[C@@H](CN(C)C(=O)NC2CCCCC2)Oc2ccc(NC(=O)CCC(F)(F)F)cc2C1=O	–	–	–	–	24.3	–
CCN(CC)c1ccc(C2C(C(=O)OC)=C(C)NC(C)=C2C(=O)OC)cc1	–	–	–	–	–	–
Cc1cccc(NC(=O)CCSc2ccccc2)c1C	–	–	–	–	–	–
CC(Cc1cccs1)NC(=O)Nc1ccc([N+](=O)[O-])cc1 (stereo not given)	30	–	–	–	–	–
O=S(=O)(/N=S1\CC=CCN1S(=O)(=O)c1ccccc1)c1ccccc1 (stereo not given)	–	–	60.5	34.2	–	–
CN(C)c1ccc(NC(=O)CN2CCC(N3CCCCC3)CC2)cc1	–	–	–	–	–	23.6
N#CCCn1nc(-c2ccccc2)cc1Nc1ccccc1NC(=O)c1cccs1	–	–	–	–	–	21.5
Cc1ccc(C(=O)NC(=S)N2CCN(C)CC2)cc1Br	–	–	–	–	–	–
Cn1cnnc1SCC(=O)Nc1ccc2ccccc2c1	–	–	–	–	–	–
CCN(CC)c1ccc2cc(C(C)=O)c(=O)oc2c1	–	–	–	–	–	–
CCCCOCCCNC(=O)C[C@@H]1C[C@@]2(C(=O)OCC)CCC=C2N(CCC2=CCCCC2)C1=O	–	–	–	–	–	–
Nc1ccc(C(=O)O)c(O)c1	–	43!	–	–	–	–
CC(=O)c1cccc(N=C2NC(=O)CS2)c1	–	–	–	–	–	–
CC1(c2ccc(OC(F)F)cc2)NC(=O)N(CC(=O)c2ccc3c(c2)OCO3)C1=O (stereo not given)	–	–	40	42	–	–
CCOc1ccc(NC(=O)CN(C)C(=O)c2cc3c(s2)CCC3)cc1OCC	–	–	–	–	–	–
O=S(=O)(Nc1cccc2cccnc12)c1ccc(S(=O)(=O)N2CCCC2)cc1	–	31	–	–	–	–
COc1ccc(NC(=O)/C(C#N)=C\c2ccc(N3CCOCC3)o2)cc1	39	–	37	120	–	–
